According to ChEMBL document CHEMBL1122490, “Aporphines. 48. Enantioselectivity of (R)-(-)- and (S)-(+)-N-n-propylnorapomorphine on dopamine receptors” (J Med Chem, 1983):

Experiments:
[1] = species on record: Rattus norvegicus; assay: Percent control of stimulation of cAMP production in rat striatal homogenate at 50 micro M concentration; format: functional
Procedure, shortened: (§1)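 Rat corpus striatum homogenates were incubated with excess ATP and theophylline to inhibit phosphodiesterase. cAMP formed per 2.5-min assay above the basal (no agonist) level was measured by protein-binding assay. Results are given as mean pmol ± SEM, and as percent of the blank control, with 5–12 replicates per concentration.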

[2] = species on record: Rattus norvegicus; assay: Stimulation of cAMP production in homogenates of corpus striatum from rat brain, at a concentration of 50 uM.; format: functional, organism-based; procedure, shortened: as §1
[3] = system: Rattus norvegicus; assay: Stereotypic behavior of male Sprague-Dawley rats, after a sc administration of 5 dose(mg/kg); format: functional
Procedure, shortened: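 Male Sprague-Dawley rats (175–200 g), group-housed with free food and water, 12-h light cycle. Drug freshly dissolved in ice-cold 1 mM citric acid/0.9% saline (1:4, v/v), given sc; vehicle injected as placebo. Stereotypy rated 0–3 by experienced observer from 30-s observations every 10 min over 60 min (maximum 18). Four to six rats per dose; means ± SEM.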

| Structure (SMILES) | Control [1] | cAMP production [2] | Stereotypy score [3] |
| --- | --- | --- | --- |
| NCCc1ccc(O)c(O)c1 | 217% | 5.39 N | – |
| CCCN1CCc2cccc3c2[C@@H]1Cc1ccc(O)c(O)c1-3.CCCN1CCc2cccc3c2[C@H]1Cc1ccc(O)c(O)c1-3 (racemic; (+)) | – | – | 17.2 |
| CCCN1CCc2cccc3c2[C@@H]1Cc1ccc(O)c(O)c1-3.CCCN1CCc2cccc3c2[C@H]1Cc1ccc(O)c(O)c1-3 (racemic; (-)) | – | – | 18 |
| CCCN1CCc2cccc3c2[C@@H]1Cc1ccc(O)c(O)c1-3.CN1CCc2cccc3c2[C@H]1Cc1ccc(O)c(O)c1-3 (stereo in doubt; (+)) | – | – | 17.5 |
| CCCN1CCc2cccc3c2[C@@H]1Cc1ccc(O)c(O)c1-3.CN1CCc2cccc3c2[C@H]1Cc1ccc(O)c(O)c1-3 (stereo in doubt; (-)) | – | – | 17.7 |
| CN1CCc2cccc3c2[C@H]1Cc1ccc(O)c(O)c1-3 [APOMORPHINE] | – | – | 18 |
